Test results taken from EPA's CvTdb concentration-time database.

Columns and labels:
human [1] = assay: concentration in blood after dosing; settings: dosed: tert-amyl methyl ether
Method in brief: (§1)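 Sampling and analytical methods are those of each source and frequently went unreported. The concentration-versus-time and amount-versus-time points were compiled from published in vivo toxicokinetic studies and two structured collections. Most were digitised from plot screenshots with WebPlotDigitizer, with others copied from tables, in the reported units.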

human [2] = assay: concentration in blood after dosing; negative times count back from the end of exposure; settings: inhalation
Method in brief: as §1

rat [3] = assay: concentration in plasma after dosing; settings: dosed: propylparaben, oral, male, Wistar
human [4] = assay: amount in urine after dosing (umol); settings: dosed: tert-amyl methyl ether
Method in brief: as §1

rat [5] = assay: amount in urine after dosing (umol); settings: dosed: tert-amyl methyl ether, 38.4 ppm, inhalation, duration: 4 hr, F344 (Harlan Winkelmann)
rat [6] = assay: concentration in blood after dosing; settings: dosed: 1,3-butadiene, inhalation, duration: 6 hr, Sprague Dawley
human [7] = assay: concentration in expired air after dosing; negative times count back from the end of exposure; settings: dosed: 1,3-butadiene, 5 ppm, inhalation, duration: 120 min
Method in brief: as §1

CCC(C)(C)OC [tert-amyl methyl ether]
human [1], inhalation, duration: 4 hr
Settings | concentration in blood [nM]
0 h, 3.8 ppm | 589
2.022 h, 3.8 ppm | 208
2.034 h, 38.4 ppm | 1350
3.985 h, 38.4 ppm | 801
4.008 h, 3.8 ppm | 139
6.018 h, 38.4 ppm | 611
6.02 h, 3.8 ppm | 111
7.969 h, 38.4 ppm | 438
9.976 h, 38.4 ppm | 225
10.01 h, 3.8 ppm | 85
12.01 h, 38.4 ppm | 183
12.05 h, 3.8 ppm | 73.7
99 s, 38.4 ppm | 4500

human [1], oral
Settings | concentration in blood [nM]
1.016 h, 15 mg | 145
1.043 h, 5 mg | 60.8
2.059 h, 15 mg | 70.2
2.113 h, 5 mg | 29.4
3.073 h, 5 mg | 13.9
4.009 h, 15 mg | 33
4.034 h, 5 mg | 9.2
6.041 h, 15 mg | 19.9
6.064 h, 5 mg | 6.34
8.046 h, 15 mg | 16.9
8.067 h, 5 mg | 3.85
9.995 h, 15 mg | 9.91
10.04 h, 5 mg | 3.13
12 h, 15 mg | 4.16

human [2], dosed: tert-amyl methyl ether, 15 ppm, duration: 4 hr, male
Settings | concentration in blood [nM]
0.7676 h | 2300
1.198 h | 1900
2.571 h | 1140
7.198 h | 344
19.78 h | 86.8
338 s | 4220

human [2], dosed: tert-amyl methyl ether, 15 ppm, duration: 4 hr, male, during exposure
Settings | concentration in blood [nM]
-4 h | 6.05
-3.022 h | 1710
-1.895 h | 3490
-0.981 h | 3580

CCCOC(=O)c1ccc(O)cc1 [propylparaben]
concentration in plasma [ng/mL], rat [3]
Settings | 0.2504 h | 0.5008 h | 0.9984 h | 1.002 h | 2 h | 2.003 h | 4 h | 4.003 h | 297 s
3 mg/kg | 871 | 280 | – | 88.4 | 82.5 | – | – | – | 495
10 mg/kg | 3140 | 1720 | 466 | – | 271 | – | 23.6 | – | 1790
100 mg/kg | 8510 | 7830 | 4220 | – | 2980 | – | 495 | – | 8610
1000 mg/kg | 14100 | 17200 | – | 11500 | – | 9040 | – | 6390 | 15900

CCC(C)(C)O [tert-amyl alcohol]
oral
Settings | amount in urine | concentration in blood [nM]
human [1], 0.9886 h, 15 mg | – | 972
human [1], 1.015 h, 5 mg | – | 445
human [1], 2.032 h, 15 mg | – | 777
human [1], 2.058 h, 5 mg | – | 340
human [1], 3.046 h, 5 mg | – | 276
human [1], 3.982 h, 15 mg | – | 540
human [1], 4.006 h, 5 mg | – | 220
human [1], 6.037 h, 5 mg | – | 155
human [1], 6.041 h, 15 mg | – | 355
human [1], 8.046 h, 15 mg | – | 254
human [1], 8.067 h, 5 mg | – | 111
human [1], 9.995 h, 15 mg | – | 177
human [1], 10.02 h, 5 mg | – | 86.5
human [1], 12.03 h, 15 mg | – | 101
human [1], 12.05 h, 5 mg | – | 67.4
human [4], 0 h, 5 mg | 0.00166 | –
human [4], 0 h, 15 mg | 0.00586 | –
human [4], 6.182 h, 15 mg | 0.181 | –
human [4], 6.2 h, 5 mg | 0.176 | –
human [4], 11.93 h, 15 mg | 0.0638 | –
human [4], 11.99 h, 5 mg | 0.0598 | –
human [4], 17.98 h, 15 mg | 0.0106 | –
human [4], 18.09 h, 5 mg | 0.0183 | –

inhalation, duration: 4 hr
Settings | amount in urine | concentration in blood [nM]
human [1], 2.005 h, 3.8 ppm | – | 816
human [1], 2.034 h, 38.4 ppm | – | 7740
human [1], 3.957 h, 38.4 ppm | – | 6550
human [1], 3.966 h, 3.8 ppm | – | 480
human [1], 6.018 h, 38.4 ppm | – | 5900
human [1], 7.942 h, 38.4 ppm | – | 4140
human [1], 9.948 h, 38.4 ppm | – | 3160
human [1], 11.98 h, 38.4 ppm | – | 2850
human [1], 23.91 h, 38.4 ppm | – | 835
human [1], 78 s, 3.8 ppm | – | 960
human [1], 99 s, 38.4 ppm | – | 9530
human [4], 0.144 h, 38.4 ppm | 1.36 | –
human [4], 5.941 h, 3.8 ppm | 0.345 | –
human [4], 6.198 h, 38.4 ppm | 2.11 | –
human [4], 12.1 h, 3.8 ppm | 0.143 | –
human [4], 12.11 h, 38.4 ppm | 1.74 | –
human [4], 17.91 h, 3.8 ppm | 0.0476 | –
human [4], 18.16 h, 38.4 ppm | 0.992 | –
human [4], 24.21 h, 38.4 ppm | 0.62 | –
human [4], 30.05 h, 38.4 ppm | 0.248 | –
human [4], 36.11 h, 38.4 ppm | 0.372 | –
human [4], 248 s, 3.8 ppm | 0.119 | –

rat [5]
Settings | amount in urine
5.91 h | 0.0178
11.97 h | 0.0273
17.83 h | 0.0115
23.9 h | 0.0462

human [2], dosed: tert-amyl methyl ether, duration: 4 hr, male
Settings | concentration in blood [nM]
0.6509 h, 50 ppm | 17000
0.7385 h, 15 ppm | 4840
1.158 h, 50 ppm | 16000
1.169 h, 15 ppm | 4710
2.413 h, 50 ppm | 13400
2.567 h, 15 ppm | 4380
6.871 h, 50 ppm | 7280
7.192 h, 15 ppm | 2200
19.71 h, 50 ppm | 1840
19.75 h, 15 ppm | 597
141 s, 15 ppm | 5450

concentration in blood [nM], human [2], dosed: tert-amyl methyl ether, duration: 4 hr, male, during exposure
Settings | -4 h | -3.999 h | -3.146 h | -3.049 h | -1.944 h | -1.922 h | -1.113 h | -1.062 h
15 ppm | 6 | – | – | 1700 | – | 3520 | – | 4030
50 ppm | – | 10 | 6060 | – | 5580 | – | 11900 | –

CCCCOCCO [2-butoxyethanol]
human [2], dosed: 2-butoxyethanol, 20 ppm, duration: 2 hr
Settings | concentration in blood [nM]
0.1474 h | 4330
0.3298 h | 3310
0.4842 h | 3420
0.6526 h | 2200
1.004 h | 1410
1.326 h | 1000
1.663 h | 1090
1.986 h | 987
25 s | 7200
227 s | 4220

human [2], dosed: 2-butoxyethanol, 20 ppm, duration: 2 hr, during exposure
Settings | concentration in blood [nM]
-1.916 h | 2830
-1.832 h | 2770
-1.677 h | 4530
-1.34 h | 5020
-1.018 h | 7010
-0.6807 h | 7200
-0.3438 h | 7400

C=CC=C [1,3-butadiene]
Settings | concentration in blood [nM] | concentration in expired air [ppm]
human [7], -0.1653 h, during exposure | – | 4.58
human [7], -0.3284 h, during exposure | – | 4.31
human [7], -0.6614 h, during exposure | – | 4.14
human [7], -0.8313 h, during exposure | – | 3.79
human [7], -0.9977 h, during exposure | – | 3.77
human [7], -1.168 h, during exposure | – | 4.56
human [7], -1.331 h, during exposure | – | 4.38
human [7], -1.501 h, during exposure | – | 3.62
human [7], -1.67 h, during exposure | – | 4.25
human [7], -1.834 h, during exposure | – | 3.95
rat [6], 1.898 h, 63 ppm | 1290 | –
rat [6], 1.898 h, 616 ppm | 15300 | –
rat [6], 1.898 h, 1249 ppm | 31200 | –
rat [6], 2.9 h, 63 ppm | 1400 | –
rat [6], 2.9 h, 616 ppm | 17200 | –
rat [6], 2.9 h, 1249 ppm | 35400 | –
rat [6], 3.895 h, 63 ppm | 1250 | –
rat [6], 3.895 h, 616 ppm | 16500 | –
rat [6], 3.903 h, 1249 ppm | 38700 | –
rat [6], 5.893 h, 616 ppm | 18500 | –
rat [6], 5.901 h, 63 ppm | 1260 | –
rat [6], 5.901 h, 1249 ppm | 39600 | –
rat [6], 5.931 h, 1249 ppm | 9110 | –
rat [6], 5.962 h, 1249 ppm | 6000 | –
rat [6], 5.977 h, 63 ppm | 342 | –
rat [6], 5.993 h, 616 ppm | 4050 | –
rat [6], 6.016 h, 1249 ppm | 7440 | –
rat [6], 6.077 h, 63 ppm | 286 | –
rat [6], 6.092 h, 616 ppm | 2800 | –
rat [6], 6.092 h, 1249 ppm | 4210 | –
rat [6], 6.176 h, 1249 ppm | 4260 | –
rat [6], 6.184 h, 616 ppm | 3100 | –
rat [6], 6.23 h, 63 ppm | 198 | –
rat [6], 6.314 h, 63 ppm | 181 | –
rat [6], 6.329 h, 616 ppm | 2350 | –
rat [6], 6.391 h, 63 ppm | 101 | –

human [7]
Settings | concentration in expired air [ppm]
0.1234 h | 0.329
0.1404 h | 0.298
0.1642 h | 0.278
0.1948 h | 0.278
0.2288 h | 0.267
0.2661 h | 0.267
0.3375 h | 0.226
0.402 h | 0.206
0.436 h | 0.185
0.4734 h | 0.175
0.5006 h | 0.144
0.5447 h | 0.144
0.6059 h | 0.144
0.6602 h | 0.123
0.701 h | 0.123
0.7588 h | 0.103
0.8029 h | 0.103
0.8505 h | 0.0823
0.9049 h | 0.0823
16 s | 4.55
77 s | 0.782
126 s | 0.535
200 s | 0.473
249 s | 0.35
334 s | 0.37
